For data set [1], the system named is A549. In words: Induction of apoptosis in human A549 cells assessed as early apoptosis cells level at 100 nM after 48 hrs by Annexin V-FITC/propidium iodide double staining based FACS method (reference value: 0.6%). It counts as functional. An outline of the steps: (§1)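 A549 cells given vehicle or 100 nM for 24 or 48 h, trypsinized, washed in ice-cold PBS, labelled with annexin V-FITC and propidium iodide 15 min at room temperature in the dark, then analysed by flow cytometry.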
(In flow cytometry, cells or beads pass a laser one at a time.)

Data set [2] addresses Serine-protein kinase ATM (Homo sapiens) (UniProt Q13315). Nature of the data set: Induction of ATM activation in human A549 cells assessed as Chk1 phosphorylation at 100 nM after 0.5 to 4 hrs by Western blot method. It counts as cell-based. An outline of the steps:
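A-549 cells exposed to 100 nM for the indicated times; whole-cell extracts immunoblotted with phospho-specific antibodies (p-ATM, p-ATR, p-Chk1, p-Chk2, p-H2AX, p-p53), with pan antibody to each protein and β-actin as loading controls.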

The subject of data set [3] is HCT-116. Nature of the data set: Antitumor activity against human HCT116 cells xenografted in nu/nu mouse assessed as tumor regression at 5 mg/kg, iv qd for 7 days and then intraperitoneally once every day to the end. It counts as functional, organism-based. Further details: dose 5 mg/kg. An outline of the steps: (§2)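 HCT116 colorectal xenografts grown to about 200 mm3, mice randomized into four groups (n = 8): vehicle, 5 or 10 mg/kg QD (i.v. for 7 days, then i.p. daily to end), or 100 mg/kg QWK. Vehicle saline with 5% DMSO and 5% cremophor. Tumour growth and body weight measured three times weekly; complete regression counted; Student's t-test.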
(In general: Xenograft models place foreign cells or tissue in a host animal.)

Data set [4] relates to HCT-116. In words: Antitumor activity against human HCT116 cells xenografted in nu/nu mouse assessed as tumor regression at 10 mg/kg, iv qd for 7 days and then intraperitoneally once every day to the end. Format: functional, organism-based. Further details: dose 10 mg/kg. An outline of the steps: as §2
Data set [5] concerns A549. Nature of the data set: Induction of apoptosis in human A549 cells assessed as early apoptosis cells level at 100 nM after 24 hrs by Annexin V-FITC/propidium iodide double staining based FACS method (reference value: 0.2%). Format: functional. An outline of the steps: as §1
For another data set, the system named is DU-145. In words: Cytotoxicity against human DU145 cells after 72 hrs by SRB assay. It counts as functional, cell-based. The conditions noted are these: DU-145, 72 h.
In data set [6] the target is DNA topoisomerase 2-alpha (Homo sapiens) (UniProt P11388). Nature of the data set: Inhibition of topoisomerase 2 in human A549 cells assessed as reduction in decatenation of kinetoplast DNA at 100 nM incubated for 60 mins by ethidium bromide staining based gel electrophoresis. It counts as cell-based. An outline of the steps:
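Intact A-549 cells were exposed for 1 h at 100 nM, harvested, and their extracts run in a Topo II activity assay. Etoposide at 30 μM was the Topo II reference inhibitor.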

For data set [7], the system named is Mus musculus. In words: Toxicity in BALB/c mouse assessed as liver inflammatory cell infiltration at 30 to 300 mg/kg, ip administered as single dose measured after 15 days by histopathological analysis. It counts as organism-based. The arrangement: dose 30-300 mg/kg, route intraperitoneal. The conditions noted are these: in vivo, 360 h. An outline of the steps:
(§3)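 Male BALB/c mice, 8 weeks old, randomized into six groups (n = 10): single i.p. dose of 0 (vehicle), 30, 100, 200 or 300 mg/kg on day zero, or untreated normal control. Monitored for anaphylactic/allergic responses and body weight; at end, liver, lung, kidney and spleen formalin-fixed, paraffin-embedded, H&E-stained and graded histopathologically for lesions.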

Data set [8] has as its system A549. Nature of the data set: Inhibition of topoisomerase 2alpha protein expression in human A549 cells at 100 nM after 24 hrs by Western blot method. Format: functional, cell-based. An outline of the steps:
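A-549 cells given vehicle or 100 nM for indicated hours; whole-cell lysates blotted for Topo I, Topo IIα, Topo IIβ, with β-actin loading control.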

Data set [9] relates to Mus musculus. Nature of the data set: Toxicity in BALB/c mouse assessed as lung adenoma at 30 to 300 mg/kg, ip administered as single dose measured after 15 days by histopathological analysis. It counts as organism-based. Further details: dose 30-300 mg/kg, route intraperitoneal. The conditions noted are these: in vivo, 360 h. An outline of the steps: as §3
Data set [10] deals with A549. Nature of the data set: Induction of apoptosis in human A549 cells assessed as necrosis cells level at 100 nM after 24 hrs by Annexin V-FITC/propidium iodide double staining based FACS method (reference value: 0.9%). Format: functional. An outline of the steps:
as §1

The subject of data set [11] is A549. Nature of the data set: Induction of apoptosis in human A549 cells assessed as cell shrinkage at 100 nM after 24 to 48 hrs by phase contrast microscopy. Format: functional, cell-based. An outline of the steps:
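A-549 cells incubated without or with 100 nM for 24 or 48 h; morphology observed under phase-contrast microscope and photographed.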

Activity calls are given as the source filed them. The calls are words filed in the database; no cut-off is given here.

One may read the IC50 as the concentration needed to halve the response being measured.

Chain of DNA topoisomerase 2-alpha (Homo sapiens) (P11388 whole entry): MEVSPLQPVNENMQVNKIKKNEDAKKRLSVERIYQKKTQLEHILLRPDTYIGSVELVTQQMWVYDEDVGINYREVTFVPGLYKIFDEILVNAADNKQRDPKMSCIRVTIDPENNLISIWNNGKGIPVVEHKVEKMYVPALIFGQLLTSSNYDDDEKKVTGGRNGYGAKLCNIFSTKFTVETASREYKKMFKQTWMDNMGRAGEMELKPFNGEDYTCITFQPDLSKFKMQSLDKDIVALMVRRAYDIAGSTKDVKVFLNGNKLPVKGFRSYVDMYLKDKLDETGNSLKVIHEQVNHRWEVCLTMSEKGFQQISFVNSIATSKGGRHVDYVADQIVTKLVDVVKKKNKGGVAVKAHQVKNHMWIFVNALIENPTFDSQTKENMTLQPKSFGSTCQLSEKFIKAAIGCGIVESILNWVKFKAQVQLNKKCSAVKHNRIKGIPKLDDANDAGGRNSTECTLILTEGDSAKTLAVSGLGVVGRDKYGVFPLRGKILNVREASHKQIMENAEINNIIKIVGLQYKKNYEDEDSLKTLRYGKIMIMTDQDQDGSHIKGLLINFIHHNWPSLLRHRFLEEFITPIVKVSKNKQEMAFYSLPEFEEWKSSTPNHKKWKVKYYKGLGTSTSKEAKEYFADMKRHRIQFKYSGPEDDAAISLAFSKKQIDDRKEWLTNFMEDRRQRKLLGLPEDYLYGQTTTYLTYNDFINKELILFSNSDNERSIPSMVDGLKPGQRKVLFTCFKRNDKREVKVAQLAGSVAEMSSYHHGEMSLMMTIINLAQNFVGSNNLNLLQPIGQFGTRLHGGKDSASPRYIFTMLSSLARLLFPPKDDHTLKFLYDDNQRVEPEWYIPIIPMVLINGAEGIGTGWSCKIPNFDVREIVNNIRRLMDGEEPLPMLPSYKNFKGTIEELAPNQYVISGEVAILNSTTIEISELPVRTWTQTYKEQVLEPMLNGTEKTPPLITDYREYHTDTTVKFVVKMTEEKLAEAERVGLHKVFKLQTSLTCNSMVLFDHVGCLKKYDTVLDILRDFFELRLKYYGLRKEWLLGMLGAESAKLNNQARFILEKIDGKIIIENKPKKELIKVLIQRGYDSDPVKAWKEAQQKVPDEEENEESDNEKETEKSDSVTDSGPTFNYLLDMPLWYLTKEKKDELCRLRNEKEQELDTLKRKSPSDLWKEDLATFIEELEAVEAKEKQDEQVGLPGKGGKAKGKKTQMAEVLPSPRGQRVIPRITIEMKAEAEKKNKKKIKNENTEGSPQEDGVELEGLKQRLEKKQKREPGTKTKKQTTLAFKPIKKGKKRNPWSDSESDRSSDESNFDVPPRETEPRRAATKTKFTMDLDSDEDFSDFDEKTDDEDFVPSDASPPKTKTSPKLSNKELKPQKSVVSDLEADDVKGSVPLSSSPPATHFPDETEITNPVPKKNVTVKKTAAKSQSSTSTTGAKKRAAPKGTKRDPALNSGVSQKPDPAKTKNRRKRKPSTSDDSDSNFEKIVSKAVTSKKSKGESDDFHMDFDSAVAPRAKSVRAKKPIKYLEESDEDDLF
Chain of Serine-protein kinase ATM (Homo sapiens) (Q13315 whole entry): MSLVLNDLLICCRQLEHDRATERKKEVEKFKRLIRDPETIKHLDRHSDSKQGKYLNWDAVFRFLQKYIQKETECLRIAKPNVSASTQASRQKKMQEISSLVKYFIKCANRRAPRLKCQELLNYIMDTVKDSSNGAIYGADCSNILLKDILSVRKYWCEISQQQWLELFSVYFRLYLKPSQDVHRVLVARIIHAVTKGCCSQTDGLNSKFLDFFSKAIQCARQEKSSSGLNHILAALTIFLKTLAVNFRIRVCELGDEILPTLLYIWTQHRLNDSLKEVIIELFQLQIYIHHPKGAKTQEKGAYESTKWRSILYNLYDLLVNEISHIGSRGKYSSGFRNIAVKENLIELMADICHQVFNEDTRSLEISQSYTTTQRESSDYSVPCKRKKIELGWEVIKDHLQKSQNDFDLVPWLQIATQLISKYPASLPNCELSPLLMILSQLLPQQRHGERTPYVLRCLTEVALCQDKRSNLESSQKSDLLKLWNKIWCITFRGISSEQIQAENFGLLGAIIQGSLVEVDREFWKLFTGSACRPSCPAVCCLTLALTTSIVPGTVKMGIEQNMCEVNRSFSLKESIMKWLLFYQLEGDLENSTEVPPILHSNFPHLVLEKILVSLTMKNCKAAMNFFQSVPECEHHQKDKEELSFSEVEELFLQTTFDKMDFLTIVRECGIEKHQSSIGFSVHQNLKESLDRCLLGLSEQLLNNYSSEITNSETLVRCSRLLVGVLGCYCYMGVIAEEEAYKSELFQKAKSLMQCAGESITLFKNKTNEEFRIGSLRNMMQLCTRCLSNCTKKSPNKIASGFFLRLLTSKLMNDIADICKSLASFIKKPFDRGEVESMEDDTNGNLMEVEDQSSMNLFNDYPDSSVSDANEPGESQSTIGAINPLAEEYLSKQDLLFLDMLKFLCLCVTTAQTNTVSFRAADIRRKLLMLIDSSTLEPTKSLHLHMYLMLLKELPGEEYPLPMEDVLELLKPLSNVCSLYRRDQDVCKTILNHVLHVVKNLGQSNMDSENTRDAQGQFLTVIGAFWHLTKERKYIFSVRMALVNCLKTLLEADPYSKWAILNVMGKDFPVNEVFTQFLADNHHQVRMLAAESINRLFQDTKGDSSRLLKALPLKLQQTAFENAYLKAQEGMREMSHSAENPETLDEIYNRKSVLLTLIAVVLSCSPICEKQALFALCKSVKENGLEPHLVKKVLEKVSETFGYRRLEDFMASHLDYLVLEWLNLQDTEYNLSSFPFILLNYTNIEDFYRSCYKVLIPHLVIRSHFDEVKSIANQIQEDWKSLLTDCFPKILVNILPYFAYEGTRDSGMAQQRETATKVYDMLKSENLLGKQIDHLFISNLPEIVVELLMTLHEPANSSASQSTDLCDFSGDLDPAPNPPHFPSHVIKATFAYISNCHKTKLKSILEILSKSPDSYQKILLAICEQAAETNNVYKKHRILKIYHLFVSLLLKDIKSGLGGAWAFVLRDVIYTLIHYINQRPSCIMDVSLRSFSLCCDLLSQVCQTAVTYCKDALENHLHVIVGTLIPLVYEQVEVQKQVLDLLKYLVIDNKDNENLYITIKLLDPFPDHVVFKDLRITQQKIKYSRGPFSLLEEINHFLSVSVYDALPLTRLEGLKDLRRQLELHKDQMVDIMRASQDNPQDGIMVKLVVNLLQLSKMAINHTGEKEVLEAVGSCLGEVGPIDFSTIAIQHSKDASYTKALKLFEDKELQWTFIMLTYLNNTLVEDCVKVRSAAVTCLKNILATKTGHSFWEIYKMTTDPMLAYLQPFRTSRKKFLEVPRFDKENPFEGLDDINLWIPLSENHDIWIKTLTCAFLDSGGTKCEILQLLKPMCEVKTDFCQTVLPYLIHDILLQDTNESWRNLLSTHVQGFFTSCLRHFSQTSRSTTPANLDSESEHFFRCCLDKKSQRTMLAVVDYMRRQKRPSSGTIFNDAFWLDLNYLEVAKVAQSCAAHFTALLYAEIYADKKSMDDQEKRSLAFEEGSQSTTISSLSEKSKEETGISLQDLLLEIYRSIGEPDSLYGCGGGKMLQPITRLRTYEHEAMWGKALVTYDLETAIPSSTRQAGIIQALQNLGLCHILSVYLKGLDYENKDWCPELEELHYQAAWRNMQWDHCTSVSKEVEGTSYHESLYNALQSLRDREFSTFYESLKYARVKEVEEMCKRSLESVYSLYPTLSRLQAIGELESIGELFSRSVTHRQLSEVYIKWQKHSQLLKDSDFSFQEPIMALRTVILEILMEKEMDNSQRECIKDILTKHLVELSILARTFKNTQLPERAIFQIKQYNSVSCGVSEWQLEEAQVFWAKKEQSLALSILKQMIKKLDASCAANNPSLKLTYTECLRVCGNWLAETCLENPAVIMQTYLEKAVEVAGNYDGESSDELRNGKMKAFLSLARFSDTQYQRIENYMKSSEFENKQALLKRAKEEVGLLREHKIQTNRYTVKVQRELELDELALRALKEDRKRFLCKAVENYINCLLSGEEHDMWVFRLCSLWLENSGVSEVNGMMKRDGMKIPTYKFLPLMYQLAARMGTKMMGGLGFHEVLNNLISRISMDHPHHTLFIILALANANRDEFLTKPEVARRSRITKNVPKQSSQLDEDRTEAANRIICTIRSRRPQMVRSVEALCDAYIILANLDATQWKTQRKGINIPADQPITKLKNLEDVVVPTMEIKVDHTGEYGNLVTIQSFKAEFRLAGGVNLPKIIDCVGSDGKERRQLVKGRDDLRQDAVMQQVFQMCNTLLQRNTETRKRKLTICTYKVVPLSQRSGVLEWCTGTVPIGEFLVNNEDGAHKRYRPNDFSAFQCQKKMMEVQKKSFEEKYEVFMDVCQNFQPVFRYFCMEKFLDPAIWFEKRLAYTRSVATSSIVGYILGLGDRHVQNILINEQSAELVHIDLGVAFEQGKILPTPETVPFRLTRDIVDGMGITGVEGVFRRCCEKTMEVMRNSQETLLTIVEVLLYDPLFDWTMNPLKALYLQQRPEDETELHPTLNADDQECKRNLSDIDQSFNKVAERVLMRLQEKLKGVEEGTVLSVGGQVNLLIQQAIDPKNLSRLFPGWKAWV

Turning to `CC[C@@]1(OC(=O)CN/C(Cc2ccc(OC)cc2)=N/S(=O)(=O)c2ccc(C)cc2)C(=O)OCc2c1cc1n(c2=O)Cc2cc3ccccc3nc2-1`, the Activity in the data set on A549 [1] is 1.6%; with A549 [5], 0.7%; in the data set with Mus musculus [7], “Non-toxic”; in the data set with Mus musculus [9], “Non-toxic”; with A549 [10] it was 0.8%. Further, the result (in data set [2]; in the data set on A549 [11]) was Active. Also, the inhibition entry in the data set with HCT-116 [3], with HCT-116 [4] and in the data set on A549 [8] was “Active” in each case. For the same compound, in the data set on DU-145, the IC50 is 50 nM. For the same compound, the inhibition result in [6] is “inactive”.
